NR2E3 ag-1: activates human NR2E3 receptor; 360,000 compounds, 0.35% hits; Q9Y5X4; inhibition of corepressor binding, % at 3.98 µM; CHO-S Gal4-NCOR/VP16-NR2E3 two-hybrid, luciferase; AID 602229;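 active = inhibition above the mean of all tested compounds plus 3 SD, cut at about 70% in these data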;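 note: 0% = DMSO with NR2E3 transfected cells and 100% = cells lacking NR2E3 construct; higher means lower luciferase signal from less NR2E3 corepressor binding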
Target sequence (Q9Y5X4 whole entry, looked up, the tested form may be a part): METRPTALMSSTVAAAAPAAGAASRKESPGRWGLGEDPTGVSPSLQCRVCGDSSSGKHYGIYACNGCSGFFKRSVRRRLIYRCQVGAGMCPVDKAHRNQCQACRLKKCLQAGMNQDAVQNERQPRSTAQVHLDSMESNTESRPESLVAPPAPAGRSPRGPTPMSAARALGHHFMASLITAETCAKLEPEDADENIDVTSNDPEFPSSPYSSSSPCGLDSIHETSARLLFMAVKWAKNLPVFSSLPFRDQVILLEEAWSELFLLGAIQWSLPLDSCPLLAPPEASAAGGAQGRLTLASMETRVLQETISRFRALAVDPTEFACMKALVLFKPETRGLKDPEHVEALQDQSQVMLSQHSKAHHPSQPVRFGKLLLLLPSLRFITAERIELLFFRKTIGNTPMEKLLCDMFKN
NR1D1 modulator: modulates human Rev-erb alpha binding to DNA | P20393 | Rev-erbα–FITC-DNA binding, fluorescence polarization, 90 min | activity, % at 10 µM | 370,000 compounds, 0.79% hits | AID 1259318;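 active = activity above about 14%, limit read from the data; passing the limit was not always enough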;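 note: 0% = DMSO wells with 35 nM protein and 100% = DMSO wells with 750 nM protein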
NR2E3 ag-2: activates human photoreceptor nuclear receptor NR2E3. GST-NR2E3/biotin-RetCOR TR-FRET, 1536-well. inhibition of corepressor binding, % at 4.78 µM. 320,000 compounds, 0.12% hits;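 active = percent inhibition above the cutoff of mean plus 3 SD of all tested compounds, set per screening campaign, cut at about 20% in these data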;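 note: 0% = DMSO wells and 100% = biotin wells as full block of FRET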
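Format: 1536-well format; test system: GST-NR2E3 and biotin-RetCOR proteins; read-out basis: percent inhibition of TR-FRET ratio; timing: 5 h incubation at 4 °C; detection: time-resolved FRET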
PG9 binder: PG9 antibody binding by small molecule | TR-FRET gp120-PG9 antibody binding | inhibition, % at 6.7 µM | 360,000 compounds, 0.43% hits; in the data active = inhibition above about 8.5%
MC4R barr agon: agonists of human melanocortin 4 receptor (MC4R) beta-arrestin; P32245; U2OS MC4R beta-arrestin complementation, luminescence; percent of melanotan II response, DMSO zero; activation, % at 8.9 µM; 360,000 compounds, 0.98% hits; AID 540308;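 active = activation above a per-plate cutoff, the mean activation of sample wells on that plate plus 3 SD, cut at about 8% in these data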
MC4R antagonist: human MC4R antagonism in cAMP assay; 360,000 compounds, 0.48% hits; AID 540295; inhibition, % at 6.5 µM; MC4R-expressing cells, MTII-stimulated cAMP, LANCE TR-FRET;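 active = inhibition above its plate's cutoff, the mean of tested wells on that plate plus 3 SD, cut at about 29% in these data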;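 note: 0% = Melanotan II alone and 100% = Melanotan II plus saturating MCL0020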
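Material: U2OS-MC4R stable cell line | Reagent: Melanotan II challenge after compound preincubation | Doses: One concentration, 6.5 µM nominal | Incubation: 30-min compound preincubation, 1-h Melanotan II challenge, 1-h detection, room temperature | Signal: TR-FRET cAMP assay | Replicates: One well per compound, no replicates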
cAMP nonselect: counter-screen for MC4R antagonists: nonselective cAMP signaling inhibitors. inhibition, % at 6.5 µM. parental U2OS, forskolin cAMP, LANCE TR-FRET. 1,600 compounds, 26% hits. shares compounds with MC4R antagonist;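 active = mean inhibition over triplicates above the low-control well mean plus 3 SD, set per campaign, cut at about 13% in these data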;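 note: signal is single emission at 671 nm which falls as cellular cAMP rises; 0% = forskolin-stimulated wells and 100% = buffer without forskolin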
MC4R antag conf: human MC4R cAMP antagonism confirmation. shares compounds with MC4R antagonist. MC4R-expressing cells, MTII-stimulated cAMP, TR-FRET. inhibition, % at 6.5 µM. 1,600 compounds, 27% hits; in the data active = inhibition above about 29%;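 note: 0% = agonist stimulated wells alone and 100% = agonist stimulated wells plus saturating reference antagonist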
Starred values were filed as active, the others as inactive. In the library only some 2.7% were active in any assay of this set; here they are far more common.

What do the screens show for `COC(=O)c1sc(N2C(=O)C(O)=C(C(=O)c3ccc(C)o3)C2c2ccc(OC)c(OC)c2)nc1C` (centres undefined)?
NR2E3 ag-1: -20; NR1D1 modulator: 2; PG9 binder: 0; MC4R barr agon: -3; MC4R antagonist: 188*; cAMP nonselect: 0; MC4R antag conf: -16

Results for COc1cc(/C=N/NC(=O)C2COc3ccccc3O2)ccc1O (centres undefined) ?
NR2E3 ag-1: -37; NR1D1 modulator: 7; NR2E3 ag-2: 0; PG9 binder: -2; MC4R barr agon: -2; MC4R antagonist: 2

How did CC1CCN(C(=O)c2ccc3c(c2)NC(=O)/C(=C/c2ccccc2)S3)CC1 do in these assays?
NR2E3 ag-1: 24; NR1D1 modulator: -2; NR2E3 ag-2: 0; PG9 binder: -1; MC4R barr agon: 8.8*; MC4R antagonist: 35*; cAMP nonselect: -1; MC4R antag conf: 2

How did Cc1ccnc2c(N3C(=O)C4C5C=CC(C5)C4C3=O)cccc12 (centres undefined) do in these assays?
NR2E3 ag-1: -26; NR1D1 modulator: -7; NR2E3 ag-2: 4; PG9 binder: -1; MC4R barr agon: 1; MC4R antagonist: 3

How did CCn1c(C(=O)O)c(CC(=O)Nc2ccc(Br)cc2C)c2ccccc21 do in these assays?
NR2E3 ag-1: -14; NR1D1 modulator: 5; NR2E3 ag-2: -1; PG9 binder: -2; MC4R barr agon: 2; MC4R antagonist: 29*; cAMP nonselect: 2; MC4R antag conf: -7

Results for Cc1ccc(NC(=O)C2=C(c3ccccc3)S(=O)(=O)CCS2(=O)=O)cc1 ?
NR2E3 ag-1: 16; NR1D1 modulator: 5; NR2E3 ag-2: 4; PG9 binder: 0; MC4R barr agon: 0; MC4R antagonist: 61*; cAMP nonselect: 50*; MC4R antag conf: 44*

Results for CC1(C(=O)N/N=C/c2c(F)c(F)c(F)c(F)c2F)CC1(Cl)Cl (centres undefined) ?
NR2E3 ag-1: -13; NR1D1 modulator: 4; NR2E3 ag-2: -3; PG9 binder: 1; MC4R barr agon: -3; MC4R antagonist: 32*; cAMP nonselect: 11; MC4R antag conf: 54*

What do the screens show for `COc1ccccc1C(=O)Nc1ccc(NC(=O)c2ccco2)cn1`?
NR2E3 ag-1: -88; NR1D1 modulator: 1; NR2E3 ag-2: 5; PG9 binder: 1; MC4R barr agon: -1; MC4R antagonist: -1

What do the screens show for `O=C(O)CCCN1C(=O)/C(=C\c2ccccc2OCc2ccccc2)SC1=S`?
NR2E3 ag-1: 1; NR1D1 modulator: 6; NR2E3 ag-2: 4; PG9 binder: -2; MC4R barr agon: 0; MC4R antagonist: 10

How did COc1ccc(CNC(=O)CCN2C(=O)c3ccncc3C2=O)cc1OC do in these assays?
NR2E3 ag-1: -15; NR1D1 modulator: -4; NR2E3 ag-2: 1; PG9 binder: -1; MC4R barr agon: 1; MC4R antagonist: 34*; cAMP nonselect: -1; MC4R antag conf: -14

What do the screens show for `O=C(c1ccccc1)N1N=C(c2ccccc2)CC1c1cccs1` (centres undefined)?
NR2E3 ag-1: -11; NR1D1 modulator: 6; NR2E3 ag-2: -1; PG9 binder: 0; MC4R barr agon: 2; MC4R antagonist: 12

Results for CCC(Sc1nc2ccsc2c(=O)n1Cc1ccc(C(=O)O)cc1)C(=O)Nc1cc(Cl)ccc1C (centres undefined) ?
NR2E3 ag-1: 5; NR1D1 modulator: -2; PG9 binder: -1; MC4R barr agon: -2; MC4R antagonist: 37*; cAMP nonselect: 1; MC4R antag conf: 2

Results for COc1ccc(Oc2c(Cl)cnn(-c3ccc(C)cc3)c2=O)cc1 ?
NR2E3 ag-1: -7; NR1D1 modulator: -1; NR2E3 ag-2: 4; PG9 binder: 0; MC4R barr agon: -3; MC4R antagonist: 59*; cAMP nonselect: 36*; MC4R antag conf: 82*

High-throughput results as filed in PubChem.
